The record followed here is ChEMBL document CHEMBL1123712, “Synthesis and biological activity of novel calcium channel blockers: 2,5-dihydro-4-methyl-2-phenyl-1,5-benzothiazepine-3-carboxylic acid esters and 2,5-dihydro-4-methyl-2-phenyl-1,5-benzodiazepine-3-carboxylic acid esters” (J Med Chem, 1987).

The species named for assay [1] is Oryctolagus cuniculus. Nature of the assay: Calcium channel blocking activity in rabbit. It counts as functional. An outline of the steps: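 Thoracic aorta strips from male New Zealand rabbits (1.8–2.4 kg) in Krebs PSS at 37 °C, gassed 95% O2/5% CO2, pH 7.35. Contracted with high-K+ (100 mM KCl, NaCl reduced equimolar) Krebs. At plateau tension, increasing concentrations added cumulatively. Relaxation normalized to initial tension. IC50 by logit transformation of concentration-response curves.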

For assay [2], the target named is Voltage-dependent L-type calcium channel subunit alpha-1C (Canis lupus familiaris). Nature of the assay: Reduction in amplitude of calcium-dependent slow-response action potential by blocking voltage sensitive calcium channel.
Assay [3] concerns Rattus norvegicus. In words: Percent decrease in blood pressure in hypertensive rat at 60 mg/kg po. It counts as functional. In a few lines:
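Spontaneously hypertensive rats dosed orally. Read-out was percent fall in blood pressure.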

Assay [4] relates to Rattus norvegicus. In words: Percent decrease in blood pressure in hypertensive rat at 16 mg/kg po. It counts as functional. In a few lines:
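Spontaneously hypertensive rats dosed orally. Blood pressure read-out expressed as percent decrease. Test agents were given […] po.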

Regarding `CO/C(O)=C1\C(C)=Nc2ccccc2SC1c1ccccc1` (stereo unspecified), the IC50 in assay [1] turned out to be 1700 nM.

With `CO/C(O)=C1\C(C)=Nc2ccccc2SC1c1ccccc1C(F)(F)F` (stereo unspecified), the IC50 in assay [1] stood at 12000 nM.

For the compound `CO/C(O)=C1\C(C)=Nc2ccccc2SC1c1ccc(OC)cc1` (stereo unspecified), the IC50 in assay [1] stood at 22000 nM.

Regarding `CO/C(O)=C1\C(C)=Nc2ccccc2SC1c1cccc([N+](=O)[O-])c1` (stereo unspecified), the IC50 in assay [1] stood at 1200 nM; in assay [2], 140 nM.

As for `CCO/C(O)=C1\C(C)=Nc2ccccc2NC1c1cccc([N+](=O)[O-])c1` (stereo unspecified), in assay [1], the IC50 amounted to 1600 nM.

For `CC1=Nc2ccccc2SC(c2cccc([N+](=O)[O-])c2)/C1=C(\O)OC(C)C` (stereo unspecified), in assay [1], the half-maximal inhibitory concentration (IC50) was 500 nM.

In the case of `CCO/C(O)=C1\C(C)=Nc2ccccc2SC1c1cccc([N+](=O)[O-])c1` (stereo unspecified), the IC50 in assay [1] came to 400 nM.

Turning to `COC(=O)C1=C(C)N(CCN(C)C)c2ccccc2SC1c1cccc([N+](=O)[O-])c1` (stereo unspecified), the IC50 in assay [1] was determined as 1100 nM.

For `CO/C(O)=C1\C(C)=Nc2ccccc2SC1c1ccccc1[N+](=O)[O-]` (stereo unspecified), the IC50 in assay [1] was determined as 300 nM.

Turning to `CO/C(O)=C1\C(C)=Nc2ccccc2S(=O)(=O)C1c1ccccc1` (stereo unspecified), in assay [1], the IC50 worked out at 10000 nM.

In the case of `CO/C(O)=C1\C(C)=Nc2ccccc2SC1c1ccc([N+](=O)[O-])cc1` (stereo unspecified), the IC50 in assay [1] was determined as 3000 nM.

On to `COc1ccc([C@@H]2Sc3ccccc3N(CCN(C)C)C(=O)[C@@H]2OC(C)=O)cc1` [DILTIAZEM], for which, in assay [1], the half-maximal inhibitory concentration (IC50) turned out to be 1000 nM. In assay [3], this compound came in with a Decrease of 10%.

As for `COC(=O)C1=C(C)NC(C)=C(C(=O)OC)C1c1ccccc1[N+](=O)[O-]` [NIFEDIPINE], the half-maximal inhibitory concentration (IC50) in assay [1] is 1 nM. Also, in assay [4], the Decrease was determined as 25%.
